This note sets out measurements from ChEMBL document CHEMBL4257500, “Design, synthesis and antimycobacterial activity of hybrid molecules combining pyrazinamide with a 4-phenylthiazol-2-amine scaffold” (Medchemcomm, 2018).

Values after ≈ are worked out from the molar mass of the structure shown. A value given as a limit tells only on which side of the number the result lay.

The test system of data set [1] is Mycobacterium tuberculosis. Briefly: Antimycobacterial activity against Mycobacterium tuberculosis H37Rv ATCC 27294 incubated in dark for 5 days by Alamar Blue assay. The data set is classed as functional. The following applies: H37Rv ATCC 27294, 120 h. Summed up:
(§1)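 Middlebrook 7H9 broth with 0.4% glycerol and 10% OADC, pH 6.6. Compounds in DMSO, final 100–1.56 µg/mL by twofold steps. Inoculum 0.5–1.0 McFarland in saline, diluted 10⁻¹. Static incubation at 37 °C, dark, humid, 5 days. Alamar Blue (resazurin/Tween 80) added, read after 24 h. MIC = lowest concentration preventing the blue-to-pink change by eye; turbidity also inspected. Isoniazid control.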

The test system of data set [2] is Mycobacterium kansasii. As to the kind of experiment: Antimycobacterial activity against Mycobacterium kansasii Hauduroy ATCC 12478 incubated in dark for 5 days by Alamar Blue assay. The format is functional, Mycobacterium kansasii ATCC 12478. The following applies: 120 h.
The test system of data set [3] is Mycobacterium avium. As to the kind of experiment: Antimycobacterial activity against Mycobacterium avium subsp. avium Chester ATCC 15769 incubated in dark for 5 days by Alamar Blue assay. Conditions: Chester ATCC 15769, 120 h. The format is functional. A digest of the protocol:
as §1

Data set [4] deals with Mycolicibacterium smegmatis. As to the kind of experiment: Antimycobacterial activity against Mycobacterium smegmatis ATCC 607 incubated in dark for 48 hrs by resazurin assay. The format is functional. Conditions: ATCC 607, 48 h. Summed up: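 Broth microdilution in Middlebrook 7H9 with glycerol and OADC, pH 6.6. Inoculum 0.5–1.0 McFarland, diluted 1:20 in broth. Compounds in DMSO by binary dilution, final 3.91–500 µg/mL; DMSO ≤2.5% v/v. Sealed plates kept dark, 37 °C, no agitation. After 48 h, 0.01% resazurin added; read after a further 2.5 h. Run in duplicate.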

Data set [5] can be described thus: Solubility of compound in DMSO at 15 mg at room temperature. The format is physicochemical.
The test system of data set [6] is HepG2. As to the kind of experiment: Cytotoxicity against human HepG2 cells assessed as decrease in cell viability after 24 hrs by MTS assay. The data set is classed as cell-based. The following applies: HepG2, 24 h. A digest of the protocol:
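HepG2 (passage 32–34) seeded at 1×10^4 cells/well and treated 24 h later. Compounds in DMSO, 0.1–1000 µM depending on solubility; DMSO ≤1%. Triplicates at 37 °C, 5% CO2 for 24 h. MTS reagent (CellTiter 96 AQueous One) for 2 h, absorbance at 490 nm. IC50 by nonlinear regression of absorbance relative to untreated cells.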

A short description of data set [7]: Selectivity index, ratio of IC50 for human HepG2 cells to MIC for Mycobacterium tuberculosis H37Rv ATCC 27294. The data set is classed as toxicity. Conditions: read-out: Selectivity Index. A digest of the protocol:
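SI = HepG2 IC50 / Mtb H37Rv MIC, with MIC converted to µM (µg/mL ÷ MW). HepG2 cells (passage 32–34) seeded at 1×10^4 per well. Treated after 24 h with 0.1–1000 µM depending on solubility, DMSO ≤1%, triplicates, 37 °C, 5% CO2, 24 h. Viability read by MTS-type reagent at 490 nm after 2 h. IC50 from nonlinear regression.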

Data set [8] concerns HepG2. As to the kind of experiment: Cytotoxicity against human HepG2 cells assessed as decrease in cell viability after 24 hrs by CellTox green assay. Conditions: HepG2, 24 h. The format is cell-based. Summed up: (§2)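 HepG2 seeded at 1×10^4 cells/well, dosed the next day with compounds in DMSO at 0.1–500 µM; DMSO ≤1%. Triplicates at 37 °C, 5% CO2. CellTox Green reagent added after 24 h exposure, 15 min at room temperature, fluorescence Ex 485/Em 520 nm. Reading repeated 24 h later for the 48 h value. IC50 by nonlinear regression against untreated control.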

Data set [9] deals with HepG2. As to the kind of experiment: Cytotoxicity against human HepG2 cells assessed as decrease in cell viability after 48 hrs by CellTox green assay. The data set is classed as cell-based. Conditions: HepG2, 48 h. Summed up:
as §2

In data set [10] the test system is Mycobacterium tuberculosis. Briefly: Antimycobacterial activity against Mycobacterium tuberculosis H37Rv assessed as growth inhibition at 6.25 ug/ml by BACTEC 460 radiometric assay relative to control. The data set is classed as functional. The following applies: read-out: GI.
Data set [11] is described as follows: Solubility of compound in DMSO at 15 mg at 55 to 80 degC. The format is physicochemical.

`O=C(Nc1nc(-c2ccc(Cl)cc2)cs1)c1cnc(Cl)cn1`: the MIC in data set [1] is > 50 µg/mL; in data set [2], > 50 µg/mL; in [3] it was > 50 µg/mL; in data set [4] it was > 500 µg/mL. In addition, the solubility entry in data set [5] is “Soluble”.

Turning to `COc1ccc(-c2csc(NC(=O)c3cnccn3)n2)cc1OC`, the MIC is > 50 µg/mL in data set [1], > 50 µg/mL in [2], > 50 µg/mL in [3] and > 125 µg/mL in data set [4]. Besides, in [5], the solubility entry is “Soluble”.

With `O=C(Nc1nc(-c2ccc(F)cc2)cs1)c1cnc(Cl)cn1`, the minimal inhibitory concentration (MIC) is 9.4 µM in data set [1], 12.5 µg/mL (≈ 37.3 µM) in data set [2], > 50 µg/mL in data set [3] and > 500 µg/mL in data set [4]. Besides, in data set [5], the solubility result was “Soluble”. For the same compound, the results for the half-maximal inhibitory concentration (IC50) in data set [6], in [8] and in data set [9] were 24.8 µM, 22.4 µM and 18.1 µM, respectively. Besides, the selectivity ratio in data set [7] came out at 2.7.

Consider `O=C(Nc1nc(-c2ccc(Cl)cc2)cs1)c1cnccn1`, for which the minimal inhibitory concentration (MIC) is > 12.5 µg/mL in data set [1], > 12.5 µg/mL in [2], > 12.5 µg/mL in data set [3] and 62.5 µg/mL (≈ 197 µM) in [4]. In addition, the solubility result in data set [5] is “Insoluble”.

On to `Cc1csc(NC(=O)c2cnc(C(C)(C)C)c(Cl)n2)n1`, for which the inhibition of growth at 6.25 µg/mL in data set [10] was 15 to 65%.

On to `O=C(Nc1nc(-c2ccccn2)cs1)c1cncc(Cl)n1`, for which the MIC in data set [1] was > 50 µg/mL; in data set [2] it was > 50 µg/mL; in data set [3], > 50 µg/mL; in [4], > 125 µg/mL. The solubility result in [11] is “Soluble”.

Take `Cc1cnc(NC(=O)c2cnc(C(C)(C)C)c(Cl)n2)s1`: in data set [10], the inhibition of growth at 6.25 µg/mL was in the range of 15 to 65%.

For `NNC(=O)c1ccncc1` [ISONIAZID], the MIC lay within 0.1 to 0.2 µg/mL in data set [1], 12.5 to 25 µg/mL (≈ 91.1 to 182 µM) in data set [2], 6.25 to 12.5 µg/mL (≈ 45.6 to 91.1 µM) in data set [3] and 7.8 to 15.6 µg/mL (≈ 56.9 to 114 µM) in data set [4]. Also, the solubility entry in data set [5] was “Soluble”.

`CC(C)(C)c1ncc(C(=O)Nc2nccs2)nc1Cl`: the inhibition of growth at 6.25 µg/mL in data set [10] lay within 15 to 65%.

Turning to `COc1ccc(-c2csc(NC(=O)c3cncc(Cl)n3)n2)cc1`, the minimal inhibitory concentration (MIC) in [1] is 4.5 µM; in data set [2], 12.5 µg/mL (≈ 36 µM); in [3], > 12.5 µg/mL; in data set [4], 62.5 µg/mL (≈ 180 µM). In data set [5], the solubility result is recorded as “Insoluble”. In addition, in [6], the 50% inhibitory concentration (IC50) was > 25 µM. The selectivity ratio in data set [7] was > 5.6.

As for `O=C(Nc1nc(-c2ccccn2)cs1)c1cnccn1`, the MIC in data set [1] was 22.1 µM; in data set [2] it was > 50 µg/mL; in [3], > 50 µg/mL; in data set [4] it was > 125 µg/mL. Further, the solubility result in [11] was “Soluble”. Also, in [6], the half-inhibitory concentration (IC50) was > 25 µM. Further, the selectivity ratio in data set [7] is > 1.1.

On to `COc1ccc(-c2csc(NC(=O)c3cnc(Cl)cn3)n2)cc1`, for which the MIC in data set [1] was 4.5 µM; in data set [2] it was > 50 µg/mL; in data set [3], > 50 µg/mL; in data set [4], > 500 µg/mL. The solubility entry in data set [11] is on record as “Soluble”. In addition, the IC50 in [6] was > 75 µM. In addition, in [7], the selectivity ratio was > 16.7.

On to `O=C(Nc1nc(-c2ccccc2)cs1)c1cnc(Cl)cn1`, for which the MIC was > 100 µg/mL in [1], > 100 µg/mL in data set [2], > 100 µg/mL in data set [3] and > 500 µg/mL in [4]. Also, the solubility result in data set [11] is “Soluble”.

Consider `Cc1csc(NC(=O)c2cncc(Cl)n2)n1`, for which, in data set [10], the inhibition of growth at 6.25 µg/mL lay within 15 to 65%.

For `COc1ccc(-c2csc(NC(=O)c3cncc(Cl)n3)n2)cc1OC`, the MIC in data set [1] was 4.1 µM; in data set [2], > 12.5 µg/mL; in data set [3], > 12.5 µg/mL; in data set [4] it was > 125 µg/mL. The solubility result in [5] is “Insoluble”. For the same compound, the IC50 in data set [6] is > 25 µM. In data set [7], the selectivity ratio was > 6.

Consider `O=C(Nc1nc(-c2ccc(Cl)cc2)cs1)c1cncc(Cl)n1`, for which the MIC in data set [1] was > 12.5 µg/mL; in data set [2] it was > 12.5 µg/mL; in data set [3], > 12.5 µg/mL; in data set [4] it was 62.5 µg/mL (≈ 178 µM). The solubility entry in data set [5] was “Soluble”.

Take `O=C(Nc1nc(-c2ccccc2)cs1)c1cnccn1`: the MIC in data set [1] is > 50 µg/mL; in data set [2] it was > 50 µg/mL; in data set [4], > 250 µg/mL. For the same compound, the solubility entry in [5] is “Soluble”.

With `COc1ccc(-c2csc(NC(=O)c3cnc(Cl)cn3)n2)cc1OC`, the MIC was > 12.5 µg/mL in [1], > 12.5 µg/mL in data set [2], > 12.5 µg/mL in data set [3] and > 250 µg/mL in [4]. The solubility result in data set [5] is listed as “Insoluble”.

`CO[C@H]1/C=C/O[C@@]2(C)Oc3c(C)c(O)c4c(O)c(c(/C=N/N5CCN(C)CC5)c(O)c4c3C2=O)NC(=O)/C(C)=C\C=C\[C@H](C)[C@H](O)[C@@H](C)[C@@H](O)[C@@H](C)[C@H](OC(C)=O)[C@@H]1C` [RIFAMPIN]: the MIC in data set [1] fell in the range of 0.78 to 1.56 µg/mL; in [2], 0.78 to 1.56 µg/mL (≈ 0.948 to 1.9 µM); in data set [3] it was 0.78 to 1.56 µg/mL (≈ 0.948 to 1.9 µM); in data set [4], 0.78 to 1.56 µg/mL (≈ 0.948 to 1.9 µM).

Take `O=C(Nc1nc(-c2ccc(F)cc2)cs1)c1cnccn1`: the MIC was > 12.5 µg/mL in [1], > 12.5 µg/mL in data set [2], > 12.5 µg/mL in data set [3] and > 250 µg/mL in data set [4]. Besides, in data set [5], the solubility entry is “Insoluble”.

With `O=C(Nc1nc(-c2ccc(F)cc2)cs1)c1cncc(Cl)n1`, the MIC in data set [1] is 2.3 µM; in data set [2] it was 0.78 µg/mL (≈ 2.33 µM); in [3] it was 0.78 µg/mL (≈ 2.33 µM); in data set [4] it was > 250 µg/mL. The solubility result in [5] is on record as “Soluble”. For the same compound, the IC50 in data set [6], in data set [8] and in [9] was > 50 µM in each case. In addition, the selectivity ratio in [7] is > 21.5.

As to `Cc1cnc(NC(=O)c2cncc(Cl)n2)s1`, in data set [10], the inhibition of growth at 6.25 µg/mL was in the range of 15 to 65%.

Turning to `O=C(Nc1nccs1)c1cncc(Cl)n1`, the inhibition of growth at 6.25 µg/mL in data set [10] was 15 to 65%.

As for `O=C(Nc1nc(-c2ccccn2)cs1)c1cnc(Cl)cn1`, the MIC was > 50 µg/mL in data set [1], > 50 µg/mL in data set [2], > 50 µg/mL in data set [3] and > 125 µg/mL in data set [4]. In [11], the solubility result was “Soluble”.

Turning to `O=C(Nc1nc(-c2ccccc2)cs1)c1cncc(Cl)n1`, the figures for the MIC in data set [1], in data set [2] and in data set [4] were > 50 µg/mL, > 50 µg/mL and > 500 µg/mL, respectively. For the same compound, the solubility result in data set [11] is reported as “Soluble”.

As to `O=C(O)c1cn(C2CC2)c2cc(N3CCNCC3)c(F)cc2c1=O` [CIPROFLOXACIN], the MIC in data set [1] is 0.098 to 0.195 µg/mL; in data set [2] it was 0.098 to 0.195 µg/mL (≈ 0.296 to 0.589 µM); in data set [3], 0.098 to 0.195 µg/mL (≈ 0.296 to 0.589 µM); in [4], 0.098 to 0.195 µg/mL (≈ 0.296 to 0.589 µM).

In the case of `COc1ccc(-c2csc(NC(=O)c3cnccn3)n2)cc1`, the MIC in [1] is > 100 µg/mL; in data set [2], > 100 µg/mL; in data set [3], > 100 µg/mL; in [4], > 250 µg/mL. For the same compound, the solubility result in [5] is on record as “Soluble”.
